Measurements as given in ChEMBL document CHEMBL6134855, “Peptidomimetics Activating the Proteasome: A New Perspective for Parkinson's Treatment” (J Med Chem, 2025).
One block for each molecule: values may come before it. Active and inactive are the calls of the source. The calls are words filed in the database; no cut-off is given here. Where a SMILES comes first, the peptide text is derived from it. [ ]: non-standard residue; d: D form. N(4-MeOBn)Gly = COc1ccc(CNCC(=O)O)cc1; NMeY = CN[C@@H](Cc1ccc(O)cc1)C(=O)O; Gly(N-CH2CH2OH) = O=C(O)CNCCO; NMeK = CN[C@@H](CCCCN)C(=O)O; Nlys = NCCCCNCC(=O)O

How the values were obtained:
[1] = target: T1, 20S proteasome (Homo sapiens) (UniProt P49721+P20618+P28074+P28062+P28065+P28072+P25786+P25787+P25788+P25789+P28066+P60900+O14818+Q8TAA3+P40306+A5LHX3+P49720+P28070+Q99436); assay: Activation of human erythrocyte-derived 20S proteasome chymotrypsin-like activity using succinyl-LeuLeuValTyr-AMC as substrate assessed as fold increase in activity incubated for 1 hr by fluorescence based analysis relative to control; conditions: filed as activator
How it was run: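 h20S proteasome 0.002 mg/mL (2.8 nM) in 50 mM Tris/HCl pH 8.0, 2% DMSO final. Suc-LLVY-AMC 100 μM final. Modulators 1.0–50 μM (TAT/6R constructs 0.5–10 μM). AMC fluorescence ex 380/em 460 nm read every 2 min for 60 min at 37 °C. Activity relative to DMSO-treated latent proteasome (100%); ≥3 replicates.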

[2] = target: T1, 20S proteasome (Homo sapiens); assay: Activation of human erythrocyte-derived 20S proteasome chymotrypsin-like activity using Suc-LLVY-AMC as substrate at 1.0 to 50 uM measured every two mins for 60 mins by fluorescence based analysis; conditions: filed as activator, dose 1-50 µM
[3] = target: T1, 20S proteasome (Homo sapiens); assay: Activation of human erythrocyte-derived 20S proteasome using Dabcyl-EDANS as FRET-type substrate at 1.0 to 50 uM measured every two mins for 60 mins by fluorescence based analysis; assay type: cell-based; conditions: filed as activator, dose 1-50 µM
How it was run: (§1)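 Latent human 20S proteasome (0.002 mg/mL, 2.8 nM) in 50 mM Tris/HCl pH 8.0 with 2% DMSO. AMC substrates at 100 μM final (ex 380/em 460 nm); Dabcyl-EDANS at 15 μM final (ex 335/em 493 nm). Modulators at 1.0–50 μM; TAT- or 6R-containing constructs at 0.5–10 μM. Read every 2 min for 60 min at 37 °C. Activity relative to DMSO-treated proteasome (100%). ≥3 independent replicates.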

[4] = Proteolytic stability of compound in human plasma assessed as protease-mediated degradation by measuring compound remaining at 200 uM incubated for 30 mins by UHPLC analysis; assay type: ADME, cell-free; conditions: read-out: Stability
How it was run: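 Compound (200 μM final, dissolved in water) incubated in human serum at 37 °C for 30 min. Samples every 5 min quenched 1:1 with 6% TCA and centrifuged. Supernatant analysed by UHPLC (UV 223 nm) for intact compound; cleavage sites identified by MS.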

[5] = target: T1, 20S proteasome (Homo sapiens); assay: Activation of human erythrocyte-derived 20S proteasome chymotrypsin-like activity using Suc-LLVY-AMC as substrate at lower concentration measured every two mins for 60 mins by fluorescence based analysis; conditions: filed as activator; how it was run: as §1
[6] = target: T1, 20S proteasome (Homo sapiens); assay: Activation of human erythrocyte-derived 20S proteasome using Dabcyl-EDANS as FRET-type substrate at lower concentration measured every two mins for 60 mins by fluorescence based analysis; assay type: cell-based; conditions: filed as activator; how it was run: as §1
[7] = target: T1, 20S proteasome (Homo sapiens); assay: Activation of human erythrocyte-derived 20S proteasome caspase-like activity using Z-LLE-AMC as substrate at lower concentration measured every two mins for 60 mins by fluorescence based analysis; conditions: filed as activator; how it was run: as §1
[8] = target: T1, 20S proteasome (Homo sapiens); assay: Activation of human erythrocyte-derived 20S proteasome trypsin-like activity using Boc-LRR-AMC as substrate at lower concentration measured every two mins for 60 mins by fluorescence based analysis; conditions: filed as activator; how it was run: as §1
[9] = target: T1, 20S proteasome (Homo sapiens); assay: Activation of human erythrocyte-derived 20S proteasome chymotrypsin-like activity using Suc-LLVY-AMC as substrate at higher concentration measured every two mins for 60 mins by fluorescence based analysis; conditions: filed as activator; how it was run: as §1
[10] = target: T1, 20S proteasome (Homo sapiens); assay: Activation of human erythrocyte-derived 20S proteasome chymotrypsin-like activity using Suc-LLVY-AMC as substrate at 1 uM measured every two mins for 60 mins by fluorescence based analysis; conditions: filed as activator; how it was run: as §1
[11] = Permeability of compound in PBS incubated for 22 hrs by PAMPA-BBB assay; assay type: ADME
How it was run: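 PAMPA-BBB with a 2% porcine brain lipid membrane. Compounds were diluted from 10 mM aqueous stocks to 500 μM in 0.1 M PBS containing 5% DMSO and incubated 22 h at 37 °C with shaking at 250 rpm. Read-out was fluorescence after reaction with 0.02% fluorescamine (absorbance at 290 nm for propranolol). Pe calculated as linear permeation velocity. Three biological replicates.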

[12] = target: T1, 20S proteasome (Homo sapiens); assay: Activation of human erythrocyte-derived 20S proteasome chymotrypsin-like activity using Suc-LLVY-AMC as substrate assessed as fold increase in activity at 1.0 to 50 uM measured every two mins for 60 mins by fluorescence based analysis relative to control; conditions: filed as activator, dose 1-50 µM; how it was run: as §1
[13] = target: T1, 20S proteasome (Homo sapiens); assay: Activation of human erythrocyte-derived 20S proteasome using Dabcyl-EDANS as FRET-type substrate assessed as fold increase in activity at 1.0 to 50 uM measured every two mins for 60 mins by fluorescence based analysis relative to control; assay type: cell-based; conditions: filed as activator, dose 1-50 µM; how it was run: as §1

Molecule: N=C(N)NCCC[C@H](NC(=O)CN)C(=O)N[C@@H](CCCCN)C(=O)N[C@@H](CCCCN)C(=O)N[C@@H](CCCNC(=N)N)C(=O)N[C@@H](CCCNC(=N)N)C(=O)N[C@@H](CCC(N)=O)C(=O)N1Cc2ccccc2CC1C(=O)N1[C@@H](C(=O)N[C@@H](CCCNC(=N)N)C(=O)N2CCC[C@H]2C(=O)N[C@@H](CO)C(=O)O)C[C@@H]2CCCC[C@@H]21 (some centres not stated)
fold change (FC) [1]: 8

Molecule: COc1ccc(CN(CC(=O)N[C@@H](CCCNC(=N)N)C(=O)N[C@@H](CCCNC(=N)N)C(=O)N[C@@H](Cc2ccc(O)cc2)C(=O)N[C@@H](Cc2ccc(O)cc2)C(=O)N[C@@H](CO)C(=O)O)C(=O)[C@H](CC(=O)O)NC(=O)[C@H](CCCCN)NC(=O)[C@H](CO)NC(=O)CNC(=O)[C@@H](NC(=O)[C@H](Cc2ccccc2)NC(=O)[C@H](Cc2ccc(O)cc2)NC(=O)[C@@H](N)CCCCN)[C@@H](C)O)cc1 (H-KYFTGSKD[N(4-MeOBn)Gly]RRYYS-OH)
remaining at 0.5 h, 200 µM [4]: < 30%
Activity [5]: Active
Activity [6]: Active
Activity [7]: Weak_effect
Activity [3]: Active
Activity [8]: Weak_effect

Molecule: COc1ccc(CN(CC(=O)N[C@@H](Cc2ccccc2)C(=O)N[C@H](C(=O)NCC(=O)N[C@@H](CO)C(=O)N[C@@H](CCCCN)C(=O)N[C@@H](CC(=O)O)C(=O)N[C@@H](Cc2ccc(O)cc2)C(=O)N[C@@H](CCCNC(=N)N)C(=O)N[C@@H](CCCNC(=N)N)C(=O)N[C@@H](Cc2ccc(O)cc2)C(=O)N[C@@H](Cc2ccc(O)cc2)C(=O)N[C@@H](CO)C(=O)O)[C@@H](C)O)C(=O)[C@@H](N)CCCCN)cc1 (H-K[N(4-MeOBn)Gly]FTGSKDYRRYYS-OH)
Activity [10]: Moderate_effect

Molecule: CN[C@@H](CCCCN)C(=O)N(C)[C@@H](Cc1ccc(O)cc1)C(=O)N[C@@H](Cc1ccccc1)C(=O)N[C@H](C(=O)NCC(=O)N[C@@H](CO)C(=O)N[C@@H](CCCCN)C(=O)N[C@@H](CC(=O)O)C(=O)N[C@@H](Cc1c[nH]c2ccccc12)C(=O)N[C@@H](CCCNC(=N)N)C(=O)N[C@@H](CO)C(=O)N[C@@H](Cc1ccc(O)cc1)C(=O)N[C@@H](Cc1ccc(O)cc1)C(=O)N[C@@H](CO)C(=O)O)[C@@H](C)O (H-[NMeK][NMeY]FTGSKDWRSYYS-OH)
Activity [3]: Active

Molecule: C[C@@H](O)[C@H](NC(=O)[C@H](Cc1ccccc1)NC(=O)[C@H](Cc1ccc(O)cc1)NC(=O)CNCCCCN)C(=O)NCC(=O)N[C@@H](CO)C(=O)N[C@@H](CCCCN)C(=O)N[C@@H](CC(=O)O)C(=O)N[C@@H](Cc1c[nH]c2ccccc12)C(=O)N[C@@H](CCCNC(=N)N)C(=O)N[C@@H](CO)C(=O)N[C@@H](Cc1ccc(O)cc1)C(=O)N[C@@H](Cc1ccc(O)cc1)C(=O)N[C@@H](CO)C(=O)O (H-[Nlys]YFTGSKDWRSYYS-OH)
permeability [11]: Impermeable

Molecule: C[C@@H](O)[C@H](NC(=O)[C@H](Cc1ccccc1)NC(=O)[C@H](Cc1ccc(O)cc1)NC(=O)CNCCCCN)C(=O)NCC(=O)N[C@@H](CO)C(=O)N[C@@H](CCCCN)C(=O)N[C@@H](CC(=O)O)C(=O)N[C@@H](Cc1c[nH]c2ccccc12)C(=O)N[C@@H](CCCNC(=N)N)C(=O)N(CCO)CC(=O)N[C@@H](Cc1ccc(O)cc1)C(=O)N[C@@H](Cc1ccc(O)cc1)C(=O)N[C@@H](CO)C(=O)O (H-[Nlys]YFTGSKDWR[Gly(N-CH2CH2OH)]YYS-OH)
Activity [2]: Active; Lower Capacity Of Activation Is Observed
Activity [3]: Active

Molecule: C[C@@H](O)[C@H](NC(=O)[C@H](Cc1ccccc1)NC(=O)[C@H](Cc1ccc(O)cc1)NC(=O)CNCCCCN)C(=O)NCC(=O)N[C@@H](CO)C(=O)N[C@@H](CCCCN)C(=O)N[C@@H](CC(=O)O)C(=O)N[C@@H](Cc1ccc(O)cc1)C(=O)N[C@@H](CCCNC(=N)N)C(=O)N[C@@H](CCCNC(=N)N)C(=O)N[C@@H](Cc1ccc(O)cc1)C(=O)N[C@@H](Cc1ccc(O)cc1)C(=O)N[C@@H](CO)C(=O)O (H-[Nlys]YFTGSKDYRRYYS-OH)
Activity [5]: Active
Activity [6]: Active
Activity [3]: Active

Molecule: H-KYFTGSKDWRSYYS-OH
remaining at 0.5 h, 200 µM [4]: ≤ 10%
fold change (FC) [12]: 8
fold change (FC) [13]: 12

Now from value to molecule, other results behind:

fold change (FC) [1]: 10
Molecule: NCCCC[C@H](NC(=O)[C@H](CCCCN)NC(=O)[C@@H](N)CCCCN)C(=O)Nc1cc(NC(=O)[C@H](CCCCN)NC(=O)[C@H](CCCCN)NC(=O)[C@@H](N)CCCCN)cc(NC(=O)[C@H](CCCCN)NC(=O)[C@H](CCCCN)NC(=O)[C@@H](N)CCCCN)c1

Activity [3]: Active
Molecule: C[C@@H](O)[C@H](NC(=O)[C@H](Cc1ccccc1)NC(=O)[C@H](Cc1ccc(O)cc1)NC(=O)[C@@H](N)CCCCN)C(=O)NCC(=O)N[C@@H](CO)C(=O)N[C@@H](CCCCN)C(=O)N[C@@H](CC(=O)O)C(=O)N[C@@H](Cc1c[nH]c2ccccc12)C(=O)N[C@@H](CCCNC(=N)N)C(=O)N(CCO)CC(=O)N[C@@H](Cc1ccc(O)cc1)C(=O)N[C@@H](Cc1ccc(O)cc1)C(=O)N[C@@H](CO)C(=O)O (H-KYFTGSKDWR[Gly(N-CH2CH2OH)]YYS-OH)
Activity [2]: Active; Lower Capacity Of Activation Is Observed

Activity [9]: Active
Molecule: C[C@@H](O)[C@H](NC(=O)[C@H](Cc1ccccc1)NC(=O)[C@H](Cc1ccc(O)cc1)NC(=O)[C@@H](N)CCCCN)C(=O)NCC(=O)N[C@@H](CO)C(=O)N(CCCCN)CC(=O)N[C@@H](CC(=O)O)C(=O)N[C@@H](Cc1ccc(O)cc1)C(=O)N[C@@H](CCCNC(=N)N)C(=O)N[C@@H](CCCNC(=N)N)C(=O)N[C@@H](Cc1ccc(O)cc1)C(=O)N[C@@H](Cc1ccc(O)cc1)C(=O)N[C@@H](CO)C(=O)O (H-KYFTGS[Nlys]DYRRYYS-OH)

Activity [5]: Active
Activity [6]: Active
Activity [7]: Weak_effect
Activity [3]: Active
Activity [8]: Weak_effect
Molecule: COc1ccc(CN(CC(=O)N[C@@H](CCCNC(=N)N)C(=O)N[C@@H](CCCNC(=N)N)C(=O)N[C@@H](Cc2ccc(O)cc2)C(=O)N[C@@H](Cc2ccc(O)cc2)C(=O)N[C@@H](CO)C(=O)O)C(=O)[C@H](CC(=O)O)NC(=O)[C@H](CCCCN)NC(=O)[C@H](CO)NC(=O)CNC(=O)[C@@H](NC(=O)[C@H](Cc2ccccc2)NC(=O)CN(Cc2ccc(OC)cc2)C(=O)[C@@H](N)CCCCN)[C@@H](C)O)cc1 (H-K[N(4-MeOBn)Gly]FTGSKD[N(4-MeOBn)Gly]RRYYS-OH)

Activity [9]: Active
Activity [10]: Moderate_effect
Molecule: C[C@@H](O)[C@H](NC(=O)[C@H](Cc1ccccc1)NC(=O)[C@H](Cc1ccc(O)cc1)NC(=O)CNCCCCN)C(=O)NCC(=O)N[C@@H](CO)C(=O)N(CCCCN)CC(=O)N[C@@H](CC(=O)O)C(=O)N[C@@H](Cc1ccc(O)cc1)C(=O)N[C@@H](CCCNC(=N)N)C(=O)N[C@@H](CCCNC(=N)N)C(=O)N[C@@H](Cc1ccc(O)cc1)C(=O)N[C@@H](Cc1ccc(O)cc1)C(=O)N[C@@H](CO)C(=O)O (H-[Nlys]YFTGS[Nlys]DYRRYYS-OH)

remaining at 0.5 h, 200 µM [4]: ≤ 10%
Activity [5]: Active
Activity [6]: Active
Molecule: H-KYFTGSKDYRRYYS-OH
